Activity calls are given as the source filed them. The rule behind the calls is not given here.
Assays:
[1] = Cmax in Sprague-Dawley rat assessed as JBP485 level at 12 mg/kg equiv of JBP485 administered orally by UPLC-MS/MS analysis; type: ADME, organism-based; set-up: dose 12 mg/kg, route oral; settings: in vivo, po
Outline: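 Male SD rats, 200-250 g, fasted 12 h with water, n=6. Oral dose of 12 mg/kg as JBP485 equivalent; dose-effect arms at 12 and 100 mg/kg. JBP485 given iv at 6 mg/kg as the reference. Jugular blood taken at 0.083-10 h. Plasma JBP485 by UPLC-MS/MS. Absolute F = (AUCpo×Div)/(AUCiv×Dpo)×100%, using AUC0-t.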

[2] = tested on: Rattus norvegicus; assay: (§1) Anti-hepatitis activity in ANIT-induced Sprague-Dawley rat model of liver injury assessed as reduction in serum aspartate aminotransferase level at 3.125 to 25 mg/kg, po administered 30 mins prior to ANIT challenge and subsequent dosing at 8, 22, 32, and 46 hrs post ANIT challenge and measured 48 hrs post ANIT challenge; type: functional, organism-based
Outline: (§2)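 ANIT (50 mg/kg ip, olive oil) cholestatic liver injury in male SD rats, 6 per group. Oral or ip dosing (UDCA 100 mg/kg po in CMC-Na) at 30 min before and 8, 22, 32 and 46 h after ANIT. Serum collected at 48 h from the abdominal aorta; ALT and AST activities measured with kits.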

[3] = AUC (0 to t) in Beagle dog at 12 mg/kg, po by UPLC-MS/MS analysis; type: ADME, organism-based, Canis lupus familiaris; settings: in vivo
Outline: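 Male beagle dogs, 2 years old, 8-10 kg, n=6. Single oral dose of 12 mg/kg (prodrug dosed as JBP485 equivalent) given in aqueous solution. Jugular venipuncture blood taken at 0.167-8 h into sodium heparin tubes. Plasma JBP485 measured by UPLC-MS/MS; AUC0-t and Cmax from the concentration-time profiles.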

[4] = tested on: Rattus norvegicus; assay: as §1, with “serum alanine” for “serum aspartate”, “at 6.25” for “at 3.125”, “to 12.5” for “to 25”, “mg/kg, ip” for “mg/kg, po”; type: functional, organism-based; outline: as §2
[5] = tested on: Rattus norvegicus; assay: Anti-hepatitis activity in ANIT-induced ip dosed Sprague-Dawley rat model of cholestasis assessed as reduction in serum total bilirubin level administered 30 mins prior to ANIT challenge and subsequent dosing at 8, 22, 32, and 46 hrs post ANIT challenge and measured 48 hrs post ANIT challenge; type: functional, organism-based
Outline: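 Male SD rats, 6 weeks old, fasted 12 h, 6 per group. Cholestasis induced by ANIT 50 mg/kg ip in olive oil. Test agents were given in water; UDCA 100 mg/kg was given orally in CMC-Na. Dosing at 30 min before and 8, 22, 32 and 46 h after ANIT. Serum taken from the abdominal aorta under chloral hydrate anesthesia at 48 h; total bilirubin measured with an assay kit.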

Row | Cmax [1] [µM] | AUCt [3] [nM/ml.hr] | Compound | Activity [2] | Activity [4] | Activity [5]
1 | 113 | – | CC(C)[C@H](N)C(=O)OC[C@@H]1NC(=O)[C@@H]2C[C@@H](O)CN2C1=O | Active | – | –
2 | – | 89.15 | O=C1N[C@@H](CO)C(=O)N2C[C@H](O)C[C@@H]12 | – | Active | Dose-dependent effect

Reference: ChEMBL document CHEMBL4373712, “Bioactivatable Pseudotripeptidization of Cyclic Dipeptides To Increase the Affinity toward Oligopeptide Transporter 1 for Enhanced Oral Absorption: An Application to Cyclo(l-Hyp-l-Ser) (JBP485)” (J Med Chem, 2019)
